According to ChEMBL document CHEMBL1131125, “Effect of polyamine analogues on hypusine content in JURKAT T-cells” (J Med Chem, 1998):

Legend:
[1] = test system: Jurkat; assay: Inhibitory activity against growth of JURKAT cells after 144h.; type: functional, cell-based; conditions: Homo sapiens
How it was run: (§1)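 JURKAT cells were grown in RPMI-1640 with 10% fetal calf serum, 2 mM L-glutamine and 1 mM aminoguanidine. Cells were counted electronically. IC50 is the concentration giving 50% of untreated growth, mean of at least two experiments.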

[2] = test system: Jurkat; assay: Competitive inhibition of [3H]SPD (spermidine) transport in JURKAT cells; type: functional, cell-based, Homo sapiens
How it was run: (§2)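 [3H]spermidine uptake rate into JURKAT cells was measured at six spermidine concentrations, without analogue and with analogue at 50, 25 and 10 μM. Lineweaver–Burk plots were used to assign the competitive mode and derive Ki. Values are means of two or three experiments.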

[3] = test system: Jurkat; assay: effect of compound on polyamine biosynthetic enzymes in JURKAT cells using AdoMetDC assay; type: functional, Homo sapiens
[4] = test system: Jurkat; assay: effect of compound on polyamine biosynthetic enzymes in JURKAT cells using ODC assay; type: functional, Homo sapiens
[5] = test system: Jurkat; assay: % of hypusine (Hpu) in JURKAT cells after 144 hr at 2 uM concentration; type: functional, cell-based; conditions: Homo sapiens
How it was run: (§3)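 JURKAT cells in log-phase growth were exposed to analogue for 144 h, at 2 μM for the tetraamines or 5 μM for the triamines. Cells were washed twice with ice-cold RPMI-1640 and extracted with 1.2 N HClO4. Values are percent of untreated control, mean ± SD of 2–5 determinations, each in triplicate.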

[6] = test system: Jurkat; assay: % of putrescine (PUT) in JURKAT cells after 144 h at 2 uM concentration; type: functional, cell-based; conditions: Homo sapiens
How it was run: (§4)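 Log-phase JURKAT cells were treated with analogue for 144 h, at 2 μM for tetraamines or 5 μM for triamines. After two ice-cold RPMI-1640 washes, pellets were extracted with 1.2 N HClO4. Results are percent of untreated control, mean ± SD of 2–5 determinations run in triplicate.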

[7] = test system: Jurkat; assay: % of spermidine (SPD) in JURKAT cells after 144 hr at 2 uM concentration; type: functional, cell-based; conditions: Homo sapiens; how it was run: as §4
[8] = test system: Jurkat; assay: % of spermine (SPM) in JURKAT cells after 144 hr at 2 uM concentration; type: functional, cell-based; conditions: Homo sapiens; how it was run: as §4
[9] = test system: L1210; assay: % of spermidine (SPD) in L1210 cells after 48 hr at 10 uM concentration; type: functional, cell-based; conditions: Mus musculus
[10] = test system: L1210; assay: % of spermine (SPM) in L1210 cells after 48 hr at 10 uM concentration; type: functional, cell-based; conditions: Mus musculus
[11] = test system: L1210; assay: % of putrescine (PUT) in L1210 cells after 48 hr at 10 uM concentration; type: functional, cell-based; conditions: Mus musculus
[12] = test system: L1210; assay: Effect of compound on polyamine biosynthetic enzymes in L1210 cells using ODC assay; type: functional, Mus musculus
[13] = test system: L1210; assay: effect of compound on polyamine biosynthetic enzymes in L1210 cells using AdoMetDC assay; type: functional, Mus musculus
[14] = test system: L1210; assay: Activity of compound measured against L1210 cells; type: functional, cell-based, Mus musculus
[15] = test system: Jurkat; assay: inhibitory activity against growth of JURKAT cells after 144h.; type: functional, cell-based; conditions: Homo sapiens; how it was run: as §1
[16] = test system: Jurkat; assay: competitive inhibition of [3H]SPD transport by JURKAT cells; type: functional, cell-based, Homo sapiens; how it was run: as §2
[17] = test system: Jurkat; assay: % of hypusine (Hpu) in JURKAT cells after 144 hr at 5 uM concentration; type: functional, cell-based; conditions: Homo sapiens; how it was run: as §3
[18] = test system: Jurkat; assay: % of putrescine (PUT) in JURKAT cells after 144 hr at 5 uM concentration; type: functional, cell-based; conditions: Homo sapiens; how it was run: as §4
[19] = test system: Jurkat; assay: % of spermidine (SPD) in JURKAT cells after 144 hr at 5 uM concentration; type: functional, cell-based; conditions: Homo sapiens; how it was run: as §4
[20] = test system: Jurkat; assay: % of spermine (SPM) in JURKAT cells after 144 hr at 5 uM concentration; type: functional, cell-based; conditions: Homo sapiens; how it was run: as §4
[21] = test system: L1210; assay: % of putrescine (PUT) in L1210 cells after 48 hr at 100 uM concentration; type: functional, cell-based; conditions: Mus musculus
[22] = test system: L1210; assay: % of spermidine (SPD) in L1210 cells after 48 hr at 100 uM concentration; type: functional, cell-based; conditions: Mus musculus
[23] = test system: L1210; assay: % of spermine (SPM) in L1210 cells after 48 hr at 100 uM concentration; type: functional, cell-based; conditions: Mus musculus
[24] = test system: L1210; assay: effect of compound on polyamine biosynthetic enzymes in L1210 cells using ODC assay; type: functional, Mus musculus
[25] = test system: Jurkat; assay: competitive inhibition of [3H]SPD transport in JURKAT cells; type: functional, cell-based, Homo sapiens; how it was run: as §2
[26] = test system: L1210; assay: Effect of compound on polyamine biosynthetic enzymes in L1210 cells using AdoMetDC assay; type: functional, Mus musculus
[27] = test system: L1210 (mouse); assay: % of hypusine (Hpu) in control cells after 72 hr at 2 uM concentration
[28] = test system: L1210 (mouse); assay: % of spermine (SPM) in control cells after 72 hr at 2 uM concentration
[29] = test system: L1210 (mouse); assay: % of putrescine (PUT) in control cells after 72 hr at 2 uM concentration
[30] = test system: L1210 (mouse); assay: % of spermidine (SPD) in control cells after 72 hr at 2 uM concentration

IC50 [1]	IC50 [15]	Structure (SMILES)	AdoMetDC activity (% of control) [3]	ODC activity (% of control) [4]	Level [5]	Level [6]	Level [7]	Level [8]	Level [9]	Level [10]	Level [11]	Control [12]	Control [13]	Ki [14]	Ki [16]	Level [17]	Level [18]	Level [19]	Level [20]	Level [21]	also measured
200 nM	–	CCNCCCCNCCCCNCCCCNCC [DIETHYLHOMOSPERMINE]	61.6%	29.8%	73.2%	0%	0%	13.4%	0%	61%	0%	7%	41%	2000 nM	–	–	–	–	–	–	Ki [2]: 8800 nM
–	1200 nM	NCCCCCNCCCCCN	84.9%	53.3%	–	–	–	–	–	–	–	–	88%	14000 nM	13800 nM	86.4%	0%	1.1%	38.8%	0%	Level [22]: 0%; Level [23]: 33%; Control [24]: 16%
70000 nM	–	NCCCCCNCCCCN	79.3%	34.7%	–	–	–	–	–	–	–	19%	–	1400 nM	–	80.2%	0%	0%	25.2%	0%	Ki [25]: 2800 nM; Level [22]: 0%; Level [23]: 53%; Control [26]: 57%
–	650 nM	CCNCCCNCCCNCCCNCC [BIS(ETHYL)NORSPERMINE]	51.4%	16.9%	58.9%	0%	9.2%	5.5%	14%	31%	30%	–	42%	–	14400 nM	–	–	–	–	–	Control [24]: 10%; Level [27]: 56.8%; Level [28]: 13.4%; Level [29]: 0%; Level [30]: 3.8%
